{
  "source": "ChEMBL document CHEMBL2010783",
  "about": "“Do plant cyclotides have potential as immunosuppressant peptides?” (J Nat Prod, 2012)",
  "assay_type_in_all_cases": "functional, cell-based",
  "key": {"PBMC [1]": {"test_system": "PBMC", "experiment": "Antiproliferative activity against activated human PBMC assessed as decrease in cell division at 1.6 uM after 72 hrs by flow cytometric analysis", "procedure,_shortened": "(§1)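 PBMC from healthy adult donors, isolated on a density gradient and cultured in RPMI 1640 with 10% heat-inactivated FCS at 37 °C and 5% CO2. 10^5 cells were stimulated with anti-CD3 (OKT3) and anti-CD28 mAbs for 72 h with test agent or medium. Cells were labelled with CFSE (5 μM, 10 min, 37 °C) and cell division was read by flow cytometry. Three or four independent experiments, mean ± SEM.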"}, "PBMC [2]": {"test_system": "PBMC", "experiment": "Induction of apoptosis in human activated PBMC assessed as internucleosomal DNA fragmentation at 1.6 uM by annexinV/propidium iodide staining-based flow cytometric analysis", "procedure,_shortened": "(§2)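 Donor PBMC (10^5) were activated with anti-CD3/CD28 mAbs for 72 h with test agent, medium or controls (camptothecin 30 μg/mL; Triton X-100 0.5%). Readouts were subG1 DNA content by flow cytometry, and annexin V-FITC then propidium iodide staining by flow cytometry. Gates: viable annexin−/PI−; apoptotic annexin+/PI− or +/+; necrotic annexin−/PI+. Three independent experiments, mean ± SEM.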"}, "PBMC [3]": {"test_system": "PBMC", "experiment": "Induction of apoptosis in human activated PBMC assessed as necrotic cells at 1.6 uM by annexinV/propidium iodide staining-based flow cytometric analysis", "procedure,_shortened": "as §2"}, "PBMC [4]": {"test_system": "PBMC", "experiment": "Antiproliferative activity against activated human PBMC assessed as decrease in cell division after 72 hrs by flow cytometric analysis", "procedure,_shortened": "as §1"}, "PBMC [5]": {"test_system": "PBMC", "experiment": "Induction of apoptosis in human activated PBMC assessed as necrosis at 14 uM by annexinV/propidium iodide staining-based flow cytometric analysis", "procedure,_shortened": "as §2"}, "PBMC [6]": {"test_system": "PBMC", "experiment": "Induction of apoptosis in human activated PBMC at 1.8 to 14 uM by annexinV/propidium iodide staining-based flow cytometric analysis", "procedure,_shortened": "as §2"}, "PBMC [7]": {"test_system": "PBMC", "experiment": "Antiproliferative activity against activated human PBMC assessed as decrease in cell division at 30 ug/ml after 72 hrs by flow cytometric analysis", "procedure,_shortened": "as §1"}, "PBMC [8]": {"test_system": "PBMC", "experiment": "Induction of apoptosis in human activated PBMC at 30 ug/ml by annexinV/propidium iodide staining-based flow cytometric analysis", "procedure,_shortened": "as §2"}, "PBMC [9]": {"test_system": "PBMC", "experiment": "Induction of apoptosis in human activated PBMC assessed as necrosis at 30 ug/ml by annexinV/propidium iodide staining-based flow cytometric analysis", "procedure,_shortened": "as §2"}},
  "note": "The source made the active and inactive calls. The calls are words filed in the database; no cut-off is given here.",
  "data": [
    {"smiles": "CC[C@H](C)[C@H](NC(=O)CN)C(=O)NCC(=O)N[C@@H](C)C(=O)N[C@H](C(=O)N[C@@H](CC(C)C)C(=O)N[C@@H](CCCCN)C(=O)N[C@H](C(=O)N[C@@H](CC(C)C)C(=O)N[C@H](C(=O)N[C@H](C(=O)NCC(=O)N[C@@H](CC(C)C)C(=O)N1CCC[C@H]1C(=O)N[C@@H](C)C(=O)N[C@@H](CC(C)C)C(=O)N[C@H](C(=O)N[C@@H](CO)C(=O)N[C@@H](Cc1c[nH]c2ccccc12)C(=O)N[C@H](C(=O)N[C@@H](CCCCN)C(=O)N[C@@H](CCCNC(=N)N)C(=O)N[C@@H](CCCCN)C(=O)N[C@@H](CCCNC(=N)N)C(=O)N[C@@H](CCC(N)=O)C(=O)N[C@@H](CCC(N)=O)C(N)=O)[C@@H](C)CC)[C@@H](C)CC)[C@@H](C)O)[C@@H](C)O)C(C)C)C(C)C", "values": [
      {"measurement": "Activity", "setting": "PBMC [1]", "result": "Active"},
      {"measurement": "Activity", "setting": "PBMC [2]", "result": "Active"},
      {"measurement": "Activity", "setting": "PBMC [3]", "result": "Active"}
    ]},
    {"smiles": "CC(C)C[C@@H]1NC(=O)CNC(=O)[C@H](CC(N)=O)NC(=O)[C@H](CCCNC(=N)N)NC(=O)[C@H]([C@@H](C)O)NC(=O)[C@@H]2CSSC[C@@H]3NC(=O)[C@H]([C@@H](C)O)NC(=O)CNC(=O)CNC(=O)[C@H](C(C)C)NC(=O)[C@@H]4CSSC[C@H](NC(=O)[C@H]([C@@H](C)O)NC(=O)[C@H](CSSC[C@H](NC(=O)[C@H](C(C)C)NC(=O)[C@@H]5CCCN5C1=O)C(=O)NCC(=O)N[C@@H](CCC(=O)O)C(=O)N[C@@H]([C@@H](C)O)C(=O)N4)NC(=O)CNC(=O)[C@@H]1CCCN1C(=O)[C@H]([C@@H](C)O)NC(=O)[C@H](CC(N)=O)NC3=O)C(=O)N[C@@H](CO)C(=O)N[C@@H](Cc1c[nH]c3ccccc13)C(=O)N1CCC[C@H]1C(=O)N[C@@H](C(C)C)C(=O)N2", "note": "[KALATA B1]", "values": [
      {"measurement": "IC50", "setting": "PBMC [4]", "result": 3.9, "unit": "µM"}
    ]},
    {"smiles": "CC(C)C[C@@H]1NC(=O)CNC(=O)[C@H](CC(N)=O)NC(=O)[C@H](CCCNC(=N)N)NC(=O)[C@H]([C@@H](C)O)NC(=O)[C@H](CS)NC(=O)[C@H](C(C)C)NC(=O)[C@@H]2CCCN2C(=O)[C@H](CCC(=O)O)NC(=O)[C@H](CO)NC(=O)[C@H](CS)NC(=O)[C@H]([C@@H](C)O)NC(=O)[C@H](CS)NC(=O)CNC(=O)[C@@H]2CCCN2C(=O)[C@H]([C@@H](C)O)NC(=O)[C@H](CC(N)=O)NC(=O)[C@H](CS)NC(=O)[C@H]([C@@H](C)O)NC(=O)CNC(=O)CNC(=O)[C@H](C(C)C)NC(=O)[C@H](CS)NC(=O)[C@H]([C@@H](C)O)NC(=O)[C@H](CCC(=O)O)NC(=O)CNC(=O)[C@H](CS)NC(=O)[C@H](C(C)C)NC(=O)[C@@H]2CCCN2C1=O", "values": [
      {"measurement": "Activity", "setting": "PBMC [5]", "result": "inactive"},
      {"measurement": "Activity", "setting": "PBMC [4]", "result": "Dose-dependent effect"},
      {"measurement": "Activity", "setting": "PBMC [6]", "result": "inactive"}
    ]},
    {"smiles": "CC[C@@]1(O)C(=O)OCc2c1cc1n(c2=O)Cc2cc3ccccc3nc2-1", "values": [
      {"measurement": "Activity", "setting": "PBMC [7]", "result": "Active"},
      {"measurement": "Activity", "setting": "PBMC [8]", "result": "Active"},
      {"measurement": "Activity", "setting": "PBMC [9]", "result": "Active"}
    ]}
  ]
}
